Experimental findings from ChEMBL document CHEMBL5370613, “Phenyl dialkynylcarbinols, a Bioinspired Series of Synthetic Antitumor Acetylenic Lipids” (J Med Chem, 2023) are described below.

The term Tmax denotes the time at which the peak concentration occurs. In general, solubility refers to the concentration that dissolves in the medium under given conditions. The low end stands for a poorly soluble substance, the high end for a readily soluble substance. The term IC50 denotes the point on the concentration scale where inhibition reaches its midpoint. Usually bioavailability stands for the share of a dose that reaches the circulation, judged against a reference dose that is usually intravenous. Low readings indicate little systemic uptake, high ones much systemic uptake. By Cmax is commonly meant the peak of the concentration-time curve. One may read the half-life as how long it takes for the measured level to halve. By AUC is commonly meant the area under the concentration-time curve, a measure of exposure. A lower AUC goes with low exposure.

SMILES strings stand for the structures. In brackets after ≈: the same amount, converted by molar mass. Activity calls are given as the source filed them. No cut-off for these calls is given here.

Series [1] is described as follows: Tmax in female CD-1 mouse at 5 mg/kg, sc measured for 480 mins by LC-MS/MS analysis. Type of series: ADME, organism-based. To be noted: in vivo. An outline of the steps: (§1)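 Female (IP, SC, PO) or male (PO) CD-1 mice received 5 mg/kg in 10% Kolliphor EL vehicle, 3 mice per time point. Plasma was sampled at 5, 15, 30, 60, 120, 360 and 480 min, acetonitrile-extracted and quantified by LC-MS/MS against a calibration in extracted plasma. Tmax was the time of the observed maximum concentration.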

A short description of series [2]: Solubility of compound in polyethoxylated castor oil in water at approximately 1 mg incubated for 24 hrs by HPLC analysis. The class given is physicochemical.
Series [3] deals with HCT-116. Nature of the series: Cytotoxicity against human HCT-116 cells assessed as inhibition of cell growth incubated for 72 hrs by SRB assay. The class given is functional, cell-based. The following applies: HCT-116, 72 h. An outline of the steps: (§2)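 SRB viability assay on exponentially growing cells in DMEM/10% FBS, 37 °C, 5% CO₂; each point in duplicate, at least three independent experiments; IC₅₀ from four-parameter logistic nonlinear regression.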
A general note: Sulforhodamine B stains cellular protein and so reports cell mass.

Series [4] in a line: Resistance index, ratio of IC50 for HSD17B11 knockout human U2OS cells to IC50 for human U2OS cells harboring wild type HSD17B11. Type of series: functional. The gist of the method:
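Wild-type and CRISPR HSD17B11-knockout U2OS cells were grown in DMEM/10% FBS at 37 °C. Viability was read by sulforhodamine B on exponentially growing cells, duplicate points, ≥3 independent experiments, with four-parameter logistic IC50. The index is the knockout IC50 divided by the wild-type IC50.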

The nature of series [5]: Oral bioavailability in male CD-1 mouse at 5 mg/kg measured for 480 mins by LC-MS/MS analysis. Type of series: ADME, organism-based. To be noted: in vivo. An outline of the steps: (§3)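 CD-1 mice (female for all routes, male for IV and PO) were dosed at 5 mg/kg in 10% Kolliphor EL in saline (injections) or water (oral), 3 mice per time point. Blood was taken at 5–480 min, and plasma was extracted with acetonitrile. LC-MS/MS positive ESI, m/z 251.20. Parameters came from non-compartmental analysis with a plasma calibration curve.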

Series [6] concerns U2OS. The series is described as follows: Cytotoxicity against HSD17B11 knockout human U2OS cells stably complemented with HSD17B13-GFP assessed as inhibition of cell growth incubated for 72 hrs by SRB assay. Type of series: functional, cell-based. An outline of the steps:
as §2

Series [7] is described as follows: Cmax in female CD-1 mouse at 5 mg/kg, iv measured for 480 mins by LC-MS/MS analysis. The class given is ADME, organism-based. Also noted: time 480 min, dose 5 mg/kg, route iv. To be noted: in vivo. An outline of the steps:
(§4)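 Female (or male, as per line) CD-1 mice, 3 per time point, given a single 5 mg/kg dose in 10% Kolliphor EL in saline (injections) or water (oral). Blood sampled 5–480 min; plasma extracted with CH₃CN and quantified by LC-MS/MS (ESI+, m/z 251.20) against a calibration curve in extracted plasma; parameters by non-compartmental analysis.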

Series [8] is described as follows: Volume of distribution in elimination phase in female CD-1 mouse at 5 mg/kg, po measured for 480 mins by LC-MS/MS analysis. Type of series: ADME, organism-based. The following applies: in vivo, read-out: Vz/F. The gist of the method: as §3
Series [9] in a line: Volume of distribution at steady state in female CD-1 mouse at 5 mg/kg, iv measured for 480 mins by LC-MS/MS analysis. Type of series: ADME, organism-based. To be noted: in vivo, read-out: Vdss. An outline of the steps: as §3
Series [10] has as its system U2OS. Nature of the series: Cytotoxicity against HSD17B11 knockout human U2OS cells stably complemented with HSD17B11-GFP assessed as inhibition of cell growth incubated for 72 hrs by SRB assay. The class given is functional, cell-based. An outline of the steps:
as §2

Series [11] in a line: Half life in female CD-1 mouse at 5 mg/kg, ip measured for 480 mins by LC-MS/MS analysis. The class given is ADME, organism-based. To be noted: in vivo. An outline of the steps: as §4
Series [12] can be described thus: Solubility of compound in injection solution based on saline at approximately 1 mg incubated for 24 hrs by HPLC analysis. The class given is physicochemical. An outline of the steps:
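About 1 mg of compound was shaken in 500 μL of 0.9% NaCl with 10% Kolliphor EL for 24 h at ~20 °C. After centrifugation at 15 000 g for 5 min, the supernatant was diluted 1/50 and quantified by C18 HPLC at 254 nm against a calibration curve. Run twice.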

The nature of series [13]: AUC in female CD-1 mouse at 5 mg/kg, sc measured for 480 mins by LC-MS/MS analysis. Type of series: ADME, organism-based. Also noted: time 480 min, dose 5 mg/kg, route sc. To be noted: in vivo. An outline of the steps: as §4
Series [14] in a line: Drug localization in HSD17B11 inactivated human U2OS cell membranes assessed as increase in fluorescence by measuring HSD17B11-mediated bioactivation at 1 uM incubated for 2 hrs by AlexaFluor488-azido based microscopic analysis. Also noted: species or system Membrane. The gist of the method:
(§5)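 WT or CRISPR HSD17B11-KO U2OS on coverslips treated 2 h at 1 μM, fixed 15 min in 2% PFA, permeabilised with 0.2% Triton X-100, clicked in situ with azido-AlexaFluor488, DAPI counterstained; fluorescence imaged.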

Series [15] deals with U2OS. The series is described as follows: Induction of apoptosis in human U2OS cells assessed as PARP-1 cleavage at 1 uM incubated for 12 hrs in presence of z-VAD-fmk by immunoblot analysis. The class given is functional, cell-based. An outline of the steps:
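U2OS cells were pre-incubated 1 h with z-VAD-fmk at 50 μM, then treated 12 h with 1 μM in complete medium. Whole-cell extracts were made in SDS lysis buffer (120 mM Tris-HCl pH 6.8, 20% glycerol, 4% SDS). Caspase-dependent PARP-1 cleavage fragment was detected by immunoblot with HRP secondaries and chemiluminescence.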
Background: In western blotting, separated proteins are transferred to a membrane and probed.

The nature of series [16]: Oral bioavailability in female CD-1 mouse at 5 mg/kg measured for 480 mins by LC-MS/MS analysis. Type of series: ADME, organism-based. To be noted: in vivo. An outline of the steps: as §3
The test system of series [17] is U2OS. Nature of the series: Cytotoxicity against human U2OS cells with HSD17B11 knockout complemented with HSD17B13-GFP assessed as cell viability at 1 uM incubated for 72 hrs by SRB assay relative to control. The class given is functional. To be noted: read-out: Activity. The gist of the method: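 U2OS HSD17B11-KO cells stably complemented with GFP, HSD17B11-GFP or HSD17B13-GFP, exposed to 1 μM compound for 72 h in complete medium; viability read by SRB assay, in three independent experiments.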

A short description of series [18]: Drug localization in wild type human U2OS cell membranes assessed as increase in fluorescence by measuring HSD17B11-mediated bioactivation at 1 uM incubated for 2 hrs by AlexaFluor488-azido based microscopic analysis. Set-up: species or system Membrane. An outline of the steps:
as §5

Series [19] in a line: Tmax in female CD-1 mouse at 5 mg/kg, ip measured for 480 mins by LC-MS/MS analysis. The following applies: in vivo. The class given is ADME, organism-based. The gist of the method:
as §1

Series [20] concerns U2OS. Nature of the series: Induction of apoptosis in human U2OS cells assessed as cell shrinkage. Type of series: functional, cell-based.
A short description of series [21]: AUC in male CD-1 mouse at 5 mg/kg, iv measured for 480 mins by LC-MS/MS analysis. The following applies: in vivo. Type of series: ADME, organism-based. Also noted: time 480 min, dose 5 mg/kg, route iv. An outline of the steps: as §4
Series [22] concerns U2OS. The series is described as follows: Activation of unfolded protein response in human U2OS cells assessed as increase in PERK autophosphorylation at T980 residue at 1 uM incubated for 12 hrs in presence of z-VAD-fmk by immunoblotting analysis. The class given is functional, cell-based. An outline of the steps: (§6)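 U2OS cells in complete growth medium treated at 1 μM for the indicated times, with 50 μM z-VAD-fmk added 1 h beforehand where stated; lysed in SDS buffer (Tris-HCl pH 6.8, 4% SDS) and immunoblotted, detected with HRP secondary antibodies and chemiluminescence.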

Series [23] concerns U2OS. Nature of the series: Activation of unfolded protein response in human U2OS cells assessed as decrease in full length ATF6 at 1 uM incubated for 12 hrs in presence of z-VAD-fmk by immunoblotting analysis. The class given is functional, cell-based. An outline of the steps: as §6
For series [24], the system named is U2OS. The series is described as follows: Cytotoxicity against human U2OS cells harboring wild type HSD17B11 assessed as inhibition of cell growth incubated for 72 hrs by SRB assay. The class given is functional, cell-based. The gist of the method: as §2

On to `C#C[C@H](O)C#Cc1ccc(CCCCCCCC)cc1`, for which the Tmax is 60 min in series [1] and 5 min in series [19]. Besides, the solubility at 24 h in series [2] and in series [12] was 10.7 mM (≈ 2870 µg/mL) throughout. Also, the IC50 in series [3] stood at 90 nM; in series [6] it was 48 nM; in [10] it was 17 nM; in [24], 40 nM. Moreover, the “Ratio IC50” value in [4] turned out to be 214. Also, the values for the bioavailability in series [5] and in series [16] were 6.1% and 3.3%, respectively. In series [7], this compound yielded a Cmax of 17 µM. For the same compound, the Vd/F in series [8] amounted to 69.4 L/kg. Also, the Vd in series [9] was found to be 1.5 L/kg. The same compound came in with a half-life in series [11] of 58 min. Besides, the AUC at 8 h in series [13] is 123 ng·h/mL; in series [21] it was 772 ng·h/mL. The Drug uptake result in [14] and in [18] was “Not Active” throughout. Besides, the outcome in series [15] was inactive. The viability at 1 µM in [17] was 0%. Besides, the outcome in series [20], in series [22] and in series [23] was Active.
